PREPL inh – inhibits the human prolyl oligopeptidase-like enzyme. AID 2751. recombinant PREPL, fluorescence polarization activity-based probe. inhibition, % at 5.96 µM. 320,000 compounds, 0.68% hits; in the data active = inhibition above about 43%;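 also: 0% = enzyme with DMSO and 100% = wells lacking enzyme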
Target sequence (Q4J6C6 whole entry, looked up): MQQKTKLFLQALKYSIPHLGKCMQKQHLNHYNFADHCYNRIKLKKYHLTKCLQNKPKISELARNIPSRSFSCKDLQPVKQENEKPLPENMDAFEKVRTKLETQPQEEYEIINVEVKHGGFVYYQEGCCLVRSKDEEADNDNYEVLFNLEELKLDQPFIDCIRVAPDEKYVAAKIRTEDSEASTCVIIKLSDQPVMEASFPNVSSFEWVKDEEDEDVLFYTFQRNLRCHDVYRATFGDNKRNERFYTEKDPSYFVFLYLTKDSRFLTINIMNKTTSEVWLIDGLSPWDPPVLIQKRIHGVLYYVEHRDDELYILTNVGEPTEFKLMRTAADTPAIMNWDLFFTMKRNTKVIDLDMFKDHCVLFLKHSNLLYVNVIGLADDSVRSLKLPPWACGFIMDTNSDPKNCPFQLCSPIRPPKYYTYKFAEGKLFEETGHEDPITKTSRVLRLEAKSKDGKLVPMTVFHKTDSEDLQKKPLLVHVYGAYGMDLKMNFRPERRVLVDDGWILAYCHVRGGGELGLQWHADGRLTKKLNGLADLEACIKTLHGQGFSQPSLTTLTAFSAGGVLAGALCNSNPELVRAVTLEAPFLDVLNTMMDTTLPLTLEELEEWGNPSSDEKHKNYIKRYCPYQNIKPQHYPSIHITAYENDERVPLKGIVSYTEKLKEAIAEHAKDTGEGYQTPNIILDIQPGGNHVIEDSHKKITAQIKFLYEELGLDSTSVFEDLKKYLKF
PP1 inh – PP1-alpha (human) inhibition in PP5 counter-screen; purified PP1alpha, OMFP fluorescence; inhibition, % at 6.7 µM; 320,000 compounds, 0.9% hits;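 active = inhibition above the mean inhibition of all tested compounds plus 3 SD, computed separately for each screening campaign, cut at about 15% in these data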
UCH37 inh – human UCH37 deubiquitinating enzyme inhibition | 330,000 compounds, 0.33% hits | inhibition, % (concentration not given with the values) | AID 588478 | purified proteasome/UCH37, Ub-AMC cleavage fluorescence | Q9Y5K5;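 active = mean inhibition over replicate wells above about 20%, limit read from the data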;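 also: 0% = compound-free wells with enzyme and 100% = wells lacking proteasome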
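System: Proteasome-associated human UCH37 deubiquitinase; Input: 0.15 nM proteasome in added enzyme buffer; Also added: Ub-AMC substrate from 1 µM stock; Incubation: 30 min compound-proteasome preincubation then 25 min substrate reaction, room temperature; Detection: fluorescence, ex 355 nm, em 460 nm; Read-out: % inhibition of Ub-AMC cleavage fluorescence; Benchmarks: no-proteasome and no-compound wells.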
PP5 inh – inhibitors of human protein phosphatase 5 (PP5). purified PP5c, OMFP substrate fluorescence. inhibition, % at 6.7 µM. 320,000 compounds, 0.18% hits;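 active = inhibition above the campaign's mean inhibition across all tested compounds plus 3 SD, cut at about 9.5% in these data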;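 also: 0% = DMSO only and 100% = 100 µM cantharidin control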
UBC13 polyUb – blocks human UBC13 polyubiquitin chain formation | inhibition, % at 20 µM | TR-FRET | 330,000 compounds, 0.47% hits | AID 485273; in the data active = inhibition above about 45%, passing the limit was not always enough
CTSL1 counter – counter-screen for PFM18AAP inhibitors: inhibitors of F. hepatica cathepsin L1; recombinant F. hepatica cathepsin L1, Z-Leu-Arg-MCA fluorescence; inhibition, % at 5.96 µM; 300,000 compounds, 0.49% hits; AID 1906;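 active = inhibition above the mean of all tested compounds plus 3 SD, set per screening campaign, cut at about 17% in these data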;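 also: 0% = plate median of test compound wells and 100% = 1 µM Z-Phe-Ala-diazomethylketone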
UCH37 confirm – UCH37 Ub-AMC cleavage inhibition, confirmed; shares compounds with UCH37 inh; Proteasome-bound UCH37, Ub-AMC cleavage fluorescence; 480 compounds, 27% hits; AID 624100; inhibition, % at 20 µM;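 active = average inhibition over replicates above about 50%, so the earlier screening hit is confirmed, limit read from the data; inactive = the rest, counted as false positives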;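 also: based on cleavage rate fitted by regression over a 30 min kinetic read; 0% = proteasome plus Ub-AMC and 100% = Ub-AMC without proteasome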
* = called active by the depositor; x = no result shown. Shown are actives, neighbours in structure and some others; about 2.3% of the full set was active somewhere.

SMILES | PREPL inh | PP1 inh | UCH37 inh | PP5 inh | UBC13 polyUb | CTSL1 counter | UCH37 confirm
C=C(c1ccccc1)c1ccccc1N | -3.1 | 4.3 | 39.7* | 2.4 | 4.4 | 2.1 | -2.0
C[N+]1(C)CCC(=C2c3ccccc3CC(=O)c3sccc32)CC1 | 9.6 | 0.3 | 75.4* | 2.0 | -30.0 | -3.4 | 18.6
COc1ccc(C)cc1S(=O)(=O)N1CCC(C(=O)NCCC2=CCCCC2)CC1 | 19.8 | 1.3 | 32.4* | 2.3 | 7.0 | -6.3 | 5.7
CC(=O)[C@H]1[C@@H]2C(=O)N(c3cccc(Cl)c3)C(=O)[C@@H]2[C@H]2c3ccccc3C=CN21 | 13.2 | 0.2 | 39.9* | 0.8 | -23.3 | 11.4 | -8.7
CS(=O)(=O)NCCC1=CCCCC1 | -3.9 | -1.7 | 43.8* | -0.1 | -3.7 | -0.7 | 79.6*
COc1ccccc1NC(=O)C/C(N)=N/OCC(=O)Nc1cccc(Cl)c1 | -1.5 | x | 6.1 | x | 7.9 | x | x
COc1ccc(C)cc1S(=O)(=O)NCCC1=CCCCC1 | 6.7 | -2.7 | 58.3* | 7.6 | 9.9 | -3.8 | 8.1
O=C(NN=C1CC(=NNC(=O)c2ccncc2)c2ccccc21)c1ccncc1 | x | x | 45.7* | x | x | x | 76.5*
CC(=O)N1CCCc2cc(S(=O)(=O)NCCC3=CCCCC3)ccc21 | -3.0 | -2.4 | 54.5* | -1.9 | 2.7 | 3.1 | 76.1*
C#CCOCCOCCOCCNc1nc(N2CCN(C(=O)[C@H](CCCCN)n3cc(C(N)[C@H](C)CC)nn3)CC2)nc(N2CCN(C(=O)[C@H](CCC(=O)O)n3cc(C(N)[C@H](C)CC)nn3)CC2)n1 (stereo partly drawn) | -3.4 | -0.1 | 0.5 | 0.3 | 11.1 | 2.2 | x
Cc1ccc(-c2nnc(SCC(=O)NN=Cc3ccc(C)s3)n2-c2ccccc2)cc1 | x | x | 1.0 | x | x | x | x
O=C(O)c1ccc(/C=C/c2ccc3cccc(O)c3n2)cc1 | x | x | 14.4 | x | -21.3 | x | x
CCCN1C=CC(=CC=C(C#N)C#N)C=C1 | 7.2 | -0.7 | 38.2* | -0.1 | -158.0 | 6.9 | 25.6
CC(=NNc1ncc(Br)cn1)c1ccc([N+](=O)[O-])cc1 | x | x | 4.3 | x | x | x | x
CCOC(=O)C(=NNc1ccccc1Cl)N1CCN(Cc2ccccc2)CC1 | x | x | 2.5 | x | x | x | x
O=C(O)c1cccc(Cn2c(Cl)c(C=NNC(=O)c3cccc(O)c3)sc2=O)c1 | x | x | 12.6 | x | x | x | x
COc1ccc(-n2nc(C(=O)NCC(=O)NCCC3=CCCCC3)c3ccccc3c2=O)cc1OC | 4.7 | -3.2 | 36.3* | 4.1 | 5.1 | 3.9 | 54.4*
Cn1c(=O)c2ccccc2n(CC(=O)NCCC2=CCCCC2)c1=O | 7.1 | 2.2 | 32.3* | 0.7 | -0.7 | 4.7 | 47.2
CC1=NN(C(=O)CSCc2ccccc2)C(O)(c2ccccc2)C1 (stereo not drawn) | -23.2 | 1.4 | 31.8* | 0.1 | -0.7 | -6.7 | 16.0
CN1CCN(CCCNC(=O)c2ccc(/C=C3\Sc4ccccc4N(Cc4ccc(F)cc4)C3=O)cc2)CC1 | x | x | -7.8 | x | x | x | x
CCN(CC)CCCNC(=O)c1cc2c(=O)n(CC)c3ccccc3c2s1 | -13.3 | 0.9 | -244.2 | 0.8 | 42.3 | 3.0 | x
COC(=O)C1SCC2C(=O)N(Cc3ccc(Cl)c(Cl)c3)CC(=O)N21 (stereo not drawn) | 15.4 | -1.9 | 28.9* | 0.5 | -8.8 | 2.3 | 20.8
CCOC(=O)c1[nH]c(C)c(C(=O)OCC)c1C | 4.7 | 1.5 | 5.6 | 1.6 | 3.6 | -3.3 | x
O=C(Cc1cccs1)NN=Cc1ccco1 | x | x | 2.5 | x | x | x | x
Cc1[nH][nH]c(=O)c1C(c1c(C)[nH][nH]c1=O)c1cn(Cc2cccc3ccccc23)c2ccccc12 | 10.9 | 16.3* | 83.1* | 2.6 | -33.3 | 2.9 | 50.0
C=CCN1C=CC(=CC=C(C#N)C#N)C=C1 | -2.0 | -3.0 | 28.8* | 0.9 | -305.6 | 6.5 | 20.0
O=C(NN=C/C=C/c1ccccc1)c1cccs1 | x | x | 12.9 | x | x | x | x
COC(=O)C(=NNc1ccccc1C)N1CCCc2ccccc21 | x | x | 0.9 | x | x | x | x
Cc1[nH][nH]c(=O)c1C(c1c(C)[nH][nH]c1=O)c1cn(C)c2ccccc12 | x | x | 89.6* | x | x | x | 56.7*
